PLC-beta3 inh: PLC-beta3 (human) inhibition, primary screen | Purified PLC-beta3, fluorogenic substrate, fluorescence | 370,000 compounds, 0.18% hits | Q01970 | AID 720704 | inhibition, % at 12.2 µM; in the data active means inhibition above about 11%;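 further: 0% = median of compound wells on plate and 100% = full blocker control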
Target sequence (Q01970 whole entry, looked up): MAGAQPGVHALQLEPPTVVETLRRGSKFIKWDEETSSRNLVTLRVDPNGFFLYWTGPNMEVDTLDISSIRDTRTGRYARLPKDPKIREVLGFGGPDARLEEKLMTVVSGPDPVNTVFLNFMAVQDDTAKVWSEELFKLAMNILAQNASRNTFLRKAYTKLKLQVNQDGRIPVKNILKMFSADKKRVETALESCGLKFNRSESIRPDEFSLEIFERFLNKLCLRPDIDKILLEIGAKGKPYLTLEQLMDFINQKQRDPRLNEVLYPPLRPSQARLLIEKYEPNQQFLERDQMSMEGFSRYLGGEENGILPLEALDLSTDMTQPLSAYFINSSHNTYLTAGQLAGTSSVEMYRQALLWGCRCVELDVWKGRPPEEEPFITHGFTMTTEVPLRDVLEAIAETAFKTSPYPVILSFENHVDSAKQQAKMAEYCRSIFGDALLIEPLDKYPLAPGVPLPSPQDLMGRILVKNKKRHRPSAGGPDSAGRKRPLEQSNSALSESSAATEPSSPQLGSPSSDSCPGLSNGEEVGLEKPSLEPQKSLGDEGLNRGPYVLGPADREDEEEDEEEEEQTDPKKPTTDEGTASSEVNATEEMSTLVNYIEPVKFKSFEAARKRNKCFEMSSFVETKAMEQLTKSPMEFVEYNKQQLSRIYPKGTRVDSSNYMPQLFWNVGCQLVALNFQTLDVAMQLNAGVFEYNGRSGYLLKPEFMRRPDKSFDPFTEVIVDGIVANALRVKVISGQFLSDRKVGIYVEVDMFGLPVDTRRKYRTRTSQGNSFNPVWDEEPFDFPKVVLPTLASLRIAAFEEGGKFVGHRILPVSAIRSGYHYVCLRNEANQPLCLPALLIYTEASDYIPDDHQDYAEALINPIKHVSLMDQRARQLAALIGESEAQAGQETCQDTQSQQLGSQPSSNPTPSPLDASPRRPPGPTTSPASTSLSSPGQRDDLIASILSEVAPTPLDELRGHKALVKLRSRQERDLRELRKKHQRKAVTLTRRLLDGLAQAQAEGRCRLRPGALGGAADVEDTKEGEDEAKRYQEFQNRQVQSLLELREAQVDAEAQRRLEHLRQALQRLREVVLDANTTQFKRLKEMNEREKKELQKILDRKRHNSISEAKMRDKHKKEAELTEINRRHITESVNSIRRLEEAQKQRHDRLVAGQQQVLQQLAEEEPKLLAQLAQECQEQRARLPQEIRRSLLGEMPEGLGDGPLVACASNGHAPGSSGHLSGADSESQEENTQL
PLCg1 inh: blocks human PLC-gamma1 enzyme activity. inhibition, % at 12.2 µM. 370,000 compounds, 0.84% hits. purified PLC-gamma1, fluorogenic substrate, fluorescence. AID 720700. P19174
ASAP1 GAP inh: blocks human ASAP1-stimulated Arf1 GTP hydrolysis | Q9ULH1 | GDP FP detection | inhibition, % at 16.5 µM | 360,000 compounds, 0.19% hits | AID 624377; in the data active means inhibition above about 25%;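 further: 0% = vehicle with enzyme and substrate and 100% = no enzyme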
sPLA2-III inh: Blocks human group III sPLA2 activity. Q9NZ20. inhibition, % at 12.2 µM. QFRET BODIPY PC-A2 liposome hydrolysis, fluorescence. 370,000 compounds, 0.56% hits;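 active means inhibition above mean plus 3 SD of compounds lying within the high and low control bounds, cut at about 19% in these data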;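 further: 0% = median of test compound wells and 100% = no enzyme DMSO wells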
ARFGAP1 inh: rat ARFGAP1 inhibition. Q62848. 360,000 compounds, 0.26% hits. inhibition, % at 16.5 µM. Arfgap1-stimulated ARF1 GTP hydrolysis, GDP FP detection. AID 651572;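 active means inhibition above a per-plate limit, mean inhibition of low control wells plus 3 SD, cut at about 25% in these data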;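 further: 0% = DMSO wells with enzyme and 100% = wells lacking Arfgap1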
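System: truncated rat Arfgap1 GAP domain / Medium: HEPES-based buffer, pH 7.5 / Also added: N-terminally truncated human ARF1-GTP substrate / Incubation: enzyme reaction 120 min at 25 °C after 20 min preincubation / Measured by: FP of antibody-bound GDP Alexa 633 tracer, ex 620/em 688 nm / Replicates: singlicate, each compound tested once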
PLCg1 ctr: PLC-gamma1 inhibition, counter-screen for PLC-beta3 hits; inhibition, % at 12.3 µM; purified PLC-gamma1, fluorogenic substrate, fluorescence; AID 743258; 3,300 compounds, 3.1% hits; shares compounds with PLCg1 inh
PLCb3 confirm: confirmation of human PLC-beta3 inhibitors; shares compounds with PLCg1 inh; purified PLC-beta3, fluorogenic substrate fluorescence; inhibition, % at 12.3 µM; 3,300 compounds, 1% hits; AID 743261; in the data active means inhibition above about 11%
* hit, by the source's call. A selection: hits, their analogues and other compounds. The true share with any hit is near 1.9%. Unless noted, no stated cut-off is given here; in the data, active means inhibition above about 9.5%; inactive means the rest.

Screening CC(NC(=O)OCc1ccccc1)P(=O)(Oc1ccccc1)Oc1ccccc1 (centres undefined) returned PLC-beta3 inh 0.2, PLCg1 inh -1.6 and sPLA2-III inh -11.5.
For O=C(NC(CCC(O)CO)P(=O)(Oc1ccccc1)Oc1ccccc1)OCc1ccccc1 (centres undefined) the results were PLC-beta3 inh 3.2, PLCg1 inh -0.8 and sPLA2-III inh -2.9.
For CCCCN1CCN(C(=O)COc2cc(=O)n(C)c3ccccc23)CC1 the results were PLC-beta3 inh 0.5, PLCg1 inh -1.9 and sPLA2-III inh 0.0.
For COc1ccc(CCNCc2c(OC)ccc3ccccc23)cc1 the results were PLC-beta3 inh 4.3, PLCg1 inh 9.6*, ASAP1 GAP inh -14.5, sPLA2-III inh -16.3, ARFGAP1 inh 6.6, PLCg1 ctr 36.7* and PLCb3 confirm 1.6.
`COc1ccc(OC)c(NP(=O)(Oc2ccccc2)Oc2ccccc2)c1` gave PLC-beta3 inh -0.6, PLCg1 inh 11.0*, ASAP1 GAP inh -13.0, sPLA2-III inh -16.7, ARFGAP1 inh 15.7, PLCg1 ctr -0.7 and PLCb3 confirm 0.8.
CCNC(=O)[C@H]1O[C@@H](n2cnc3c(N)ncnc32)[C@H](O)[C@@H]1O was read as PLC-beta3 inh 0.6, PLCg1 inh 1.2, ASAP1 GAP inh 1.5, sPLA2-III inh -5.6 and ARFGAP1 inh 5.4.
Screening N#CC1c2ccccc2-n2nncc2CN1S(=O)(=O)c1ccccc1 (centres undefined) returned PLC-beta3 inh 4.4, PLCg1 inh 10.6*, ASAP1 GAP inh 17.6, sPLA2-III inh 10.9, ARFGAP1 inh 9.1, PLCg1 ctr -6.8 and PLCb3 confirm -4.9.
COCCNC(=O)N1[C@H]2CC[C@@H]1C(C(=O)OC)=C(c1ccc(-c3ccccc3)c(F)c1)C2 was read as PLC-beta3 inh 0.2, PLCg1 inh -0.6, ASAP1 GAP inh -2.3, sPLA2-III inh -5.4 and ARFGAP1 inh 3.1.
For COc1ccc(CCNCc2ccccc2)cc1 the results were PLC-beta3 inh -3.1, PLCg1 inh 4.9, ASAP1 GAP inh -11.9, sPLA2-III inh 13.3 and ARFGAP1 inh -0.8.
For C=C1[C@@H](C)C2[C@H](Cc3ccccc3)NC(=O)[C@]23[C@H](OC(C)=O)/C=C/[C@@](C)(O)C(=O)[C@@H](C)C/C=C/[C@H]3[C@@H]1O (some centres undefined) the results were PLC-beta3 inh 1.7, PLCg1 inh 3.7 and sPLA2-III inh 9.6.
O=C1NCN(c2ccccc2)C12CCN(C(c1cccc3ccccc13)c1nnnn1C1CCCCC1)CC2 (centres undefined) was read as PLC-beta3 inh 2.7, PLCg1 inh 12.5*, ASAP1 GAP inh 0.1, sPLA2-III inh 2.6, ARFGAP1 inh 0.6, PLCg1 ctr -1.1 and PLCb3 confirm -3.4.
O=C(NCCN1CCC2(CC1)C(=O)NCN2c1ccccc1)c1ccc2ccccc2c1 was read as PLC-beta3 inh -0.7, PLCg1 inh -0.7, ASAP1 GAP inh -3.2, sPLA2-III inh -2.2 and ARFGAP1 inh 9.8.
For COC(=O)C1=C(c2cccc(OCc3ccccc3)c2)C[C@@H]2CC[C@H]1N2C(=O)NCCOc1ccccc1Cl the results were PLC-beta3 inh 3.3, PLCg1 inh 5.1, ASAP1 GAP inh 0.9, sPLA2-III inh -20.2 and ARFGAP1 inh -1.8.
Screening CN(C)CCN(CC1CCCN(Cc2ccccc2F)C1)C(=O)Cc1ccccc1F (centres undefined) returned PLC-beta3 inh -3.5, PLCg1 inh 1.1, ASAP1 GAP inh -14.7, sPLA2-III inh -12.3 and ARFGAP1 inh -6.3.
For CSCCC(c1nnnn1Cc1ccccc1)N1CCC2(CC1)C(=O)NCN2c1ccccc1 (centres undefined) the results were PLC-beta3 inh 1.3, PLCg1 inh 11.1*, ASAP1 GAP inh -8.3, sPLA2-III inh -6.1, ARFGAP1 inh -7.2, PLCg1 ctr -0.9 and PLCb3 confirm -0.5.
COP(=O)(OC)C(C)NC(=O)OCc1ccccc1 (centres undefined) was read as PLC-beta3 inh 2.0, PLCg1 inh 0.7 and sPLA2-III inh 6.8.
Screening COC(=O)C1=C(c2cccc(OCc3ccccc3)c2)C[C@@H]2CC[C@H]1N2C(=O)NCCOc1ccccc1 returned PLC-beta3 inh 2.6, PLCg1 inh 10.5*, ASAP1 GAP inh 23.9, sPLA2-III inh -14.2, ARFGAP1 inh -0.1, PLCg1 ctr 0.2 and PLCb3 confirm 5.4.
`CC1CCC/C=C/C2CC(O)CC2C(O)/C=C/C(=O)O1` (centres undefined) gave PLC-beta3 inh 6.7, PLCg1 inh 14.7*, ASAP1 GAP inh 1.5, sPLA2-III inh 9.3, ARFGAP1 inh 3.8, PLCg1 ctr -7.9 and PLCb3 confirm -1.8.
For COc1ccc(CC(=O)N(CCN(C)C)CC2CCCN(Cc3ccccc3F)C2)cc1 (centres undefined) the results were PLC-beta3 inh -0.7, PLCg1 inh 13.3*, ASAP1 GAP inh 1.3, sPLA2-III inh -13.8, ARFGAP1 inh 6.6, PLCg1 ctr -1.4 and PLCb3 confirm -2.1.
For CC(C)C[C@H]1N=C(c2ccccc2)c2ccccc2N(CC(=O)NC(C)(C)C)C1=O the results were PLC-beta3 inh 4.7, PLCg1 inh 0.6 and sPLA2-III inh -0.1.
Screening O=C1NCN(c2ccccc2)C12CCN(C(CCc1ccccc1)c1nnnn1Cc1ccccc1)CC2 (centres undefined) returned PLC-beta3 inh 1.0, PLCg1 inh -3.1, ASAP1 GAP inh 2.0, sPLA2-III inh 7.1 and ARFGAP1 inh 17.5.
Screening COC(=O)C1=C(c2ccc(-c3ccccc3)c(F)c2)C[C@@H]2CC[C@H]1N2C(=O)NCCOc1ccccc1 returned PLC-beta3 inh 1.6, PLCg1 inh 10.1*, ASAP1 GAP inh 6.8, sPLA2-III inh -12.3, ARFGAP1 inh -3.7, PLCg1 ctr -1.4 and PLCb3 confirm 0.3.
`O=C1C(=O)c2ccccc2-c2ccccc21` gave PLC-beta3 inh 2.4, PLCg1 inh 57.1*, ASAP1 GAP inh -18.1, sPLA2-III inh -6.8, ARFGAP1 inh -9.0, PLCg1 ctr 42.9* and PLCb3 confirm 6.2.
`Nc1ncnc2c1ncn2[C@@H]1O[C@H](COP(=O)(O)CP(=O)(O)O)[C@@H](O)[C@H]1O` gave PLC-beta3 inh 0.9, PLCg1 inh 72.8*, ASAP1 GAP inh 4.0, sPLA2-III inh 7.0, ARFGAP1 inh -1.2, PLCg1 ctr 78.7* and PLCb3 confirm -1.8.
Screening C[N+]1=C(N)NC2=C3CCCCC3ONC2C1 (centres undefined) returned PLC-beta3 inh -4.7, PLCg1 inh -5.0 and sPLA2-III inh 12.7.
